Test results reported in ChEMBL document CHEMBL4715745, “Synthesis and biological evaluation of novel FK228 analogues as potential isoform selective HDAC inhibitors” (Eur J Med Chem, 2016).

Tested on: NCI-H226
Assay: Growth inhibition of human NCI-H226 cells measured after 48 hrs by sulforhodamine B assay
Assay type: functional
How it was run: (§1)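 Panel of 39 human cancer cell lines tested at the Japanese Foundation for Cancer Research. Five concentrations per compound, spanning 10⁻¹¹–10⁻⁷ M, 10⁻¹⁰–10⁻⁶ M or 10⁻⁸–10⁻⁴ M, were used to build dose-response curves. GI₅₀ is the concentration giving 50% growth inhibition relative to control.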

GI50 | SMILES
59 nM | CC(C)C[C@H]1NC(=O)[C@H]2CSSCC/C=C/[C@H](CC(=O)N[C@H](C(C)C)C(=O)N2)OC(=O)CNC1=O

Tested on: SK-OV-3
Assay: Growth inhibition of human SK-OV-3 cells measured after 48 hrs by sulforhodamine B assay
Assay type: functional
How it was run: as §1

GI50 | SMILES
23 nM | CC(C)C[C@H]1NC(=O)[C@H]2CSSCC/C=C/[C@H](CC(=O)N[C@H](C(C)C)C(=O)N2)OC(=O)CNC1=O

Tested on: NCI-H460
Assay: Growth inhibition of human NCI-H460 cells measured after 48 hrs by sulforhodamine B assay
Assay type: functional
How it was run: as §1

GI50 | SMILES
39 nM | CC(C)C[C@H]1NC(=O)[C@H]2CSSCC/C=C/[C@H](CC(=O)N[C@H](C(C)C)C(=O)N2)OC(=O)CNC1=O

Tested on: A549
Assay: Growth inhibition of human A549 cells measured after 48 hrs by sulforhodamine B assay
Assay type: functional
How it was run: as §1

GI50 | SMILES
23 nM | CC(C)C[C@H]1NC(=O)[C@H]2CSSCC/C=C/[C@H](CC(=O)N[C@H](C(C)C)C(=O)N2)OC(=O)CNC1=O

Target: T1, Protein deacetylase HDAC6 (Mus musculus, UniProt Q9Z2V5)
T1 sequence (Q9Z2V5 whole entry): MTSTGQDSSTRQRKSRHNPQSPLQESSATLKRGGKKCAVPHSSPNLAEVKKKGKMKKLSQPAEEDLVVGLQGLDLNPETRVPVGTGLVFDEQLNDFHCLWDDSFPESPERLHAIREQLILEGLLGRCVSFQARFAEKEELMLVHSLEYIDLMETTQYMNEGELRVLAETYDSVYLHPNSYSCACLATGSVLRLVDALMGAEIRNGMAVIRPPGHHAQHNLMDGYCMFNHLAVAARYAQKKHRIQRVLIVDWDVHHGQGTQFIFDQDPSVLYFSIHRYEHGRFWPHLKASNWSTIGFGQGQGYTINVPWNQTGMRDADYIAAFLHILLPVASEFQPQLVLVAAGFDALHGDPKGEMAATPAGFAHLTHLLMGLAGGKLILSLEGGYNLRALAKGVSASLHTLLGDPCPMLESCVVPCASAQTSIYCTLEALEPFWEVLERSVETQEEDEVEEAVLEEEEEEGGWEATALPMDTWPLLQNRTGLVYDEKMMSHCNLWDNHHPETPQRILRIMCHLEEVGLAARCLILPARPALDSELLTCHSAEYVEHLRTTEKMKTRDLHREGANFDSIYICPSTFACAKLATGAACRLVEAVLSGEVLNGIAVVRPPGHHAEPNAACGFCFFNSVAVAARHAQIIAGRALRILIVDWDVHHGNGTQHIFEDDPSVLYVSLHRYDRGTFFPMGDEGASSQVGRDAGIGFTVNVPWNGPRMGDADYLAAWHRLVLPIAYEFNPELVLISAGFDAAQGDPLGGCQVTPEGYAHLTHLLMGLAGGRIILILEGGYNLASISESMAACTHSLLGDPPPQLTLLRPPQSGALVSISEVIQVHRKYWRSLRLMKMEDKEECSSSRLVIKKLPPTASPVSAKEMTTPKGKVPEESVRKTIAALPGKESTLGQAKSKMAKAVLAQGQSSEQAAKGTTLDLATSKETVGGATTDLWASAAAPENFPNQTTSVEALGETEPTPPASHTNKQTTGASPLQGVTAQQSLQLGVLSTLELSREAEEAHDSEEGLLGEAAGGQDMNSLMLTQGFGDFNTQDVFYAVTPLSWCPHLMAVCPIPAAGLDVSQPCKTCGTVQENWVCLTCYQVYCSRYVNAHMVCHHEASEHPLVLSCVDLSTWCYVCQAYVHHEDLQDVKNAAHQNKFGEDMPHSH
Assay: Inhibition of mouse HDAC6 expressed in 293T cells using Ac-KGLGK(Ac)-MCA as substrate incubated for 30 mins in presence of 0.1 mM DTT by fluorescence plate reader assay
Parameters: species or system HEK293T
How it was run: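 HDAC enzyme assay run in the presence of 0.1 mM dithiothreitol (DTT); IC₅₀ determined.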

IC50 | SMILES
8450 nM | CC(C)C[C@H]1NC(=O)[C@H]2CSSCC/C=C/[C@H](CC(=O)N[C@H](C(C)C)C(=O)N2)OC(=O)CNC1=O

Tested on: DMS-273
Assay: Growth inhibition of human DMS-273 cells measured after 48 hrs by sulforhodamine B assay
Assay type: functional
How it was run: as §1

SMILES | GI50
CC(C)C[C@H]1NC(=O)[C@H]2CSSCC/C=C/[C@H](CC(=O)N[C@H](C(C)C)C(=O)N2)OC(=O)CNC1=O | 74 nM

Tested on: SNB-75
Assay: Growth inhibition of human SNB-75 cells measured after 48 hrs by sulforhodamine B assay
Assay type: functional
How it was run: as §1

SMILES | GI50
CC(C)C[C@H]1NC(=O)[C@H]2CSSCC/C=C/[C@H](CC(=O)N[C@H](C(C)C)C(=O)N2)OC(=O)CNC1=O | 43 nM

Tested on: SF-295
Assay: Growth inhibition of human SF-295 cells measured after 48 hrs by sulforhodamine B assay
Assay type: functional
How it was run: as §1

SMILES | GI50
CC(C)C[C@H]1NC(=O)[C@H]2CSSCC/C=C/[C@H](CC(=O)N[C@H](C(C)C)C(=O)N2)OC(=O)CNC1=O | 1100 nM

Tested on: KM12
Assay: Growth inhibition of human KM12 cells measured after 48 hrs by sulforhodamine B assay
Assay type: functional
How it was run: as §1

SMILES | GI50
CC(C)C[C@H]1NC(=O)[C@H]2CSSCC/C=C/[C@H](CC(=O)N[C@H](C(C)C)C(=O)N2)OC(=O)CNC1=O | 33 nM

Tested on: ACHN
Assay: Growth inhibition of human ACHN cells measured after 48 hrs by sulforhodamine B assay
Assay type: functional
How it was run: as §1

GI50 | SMILES
200 nM | CC(C)C[C@H]1NC(=O)[C@H]2CSSCC/C=C/[C@H](CC(=O)N[C@H](C(C)C)C(=O)N2)OC(=O)CNC1=O

Target: Histone deacetylase 1 (Homo sapiens, UniProt Q13547)
Sequence (Q13547 whole entry): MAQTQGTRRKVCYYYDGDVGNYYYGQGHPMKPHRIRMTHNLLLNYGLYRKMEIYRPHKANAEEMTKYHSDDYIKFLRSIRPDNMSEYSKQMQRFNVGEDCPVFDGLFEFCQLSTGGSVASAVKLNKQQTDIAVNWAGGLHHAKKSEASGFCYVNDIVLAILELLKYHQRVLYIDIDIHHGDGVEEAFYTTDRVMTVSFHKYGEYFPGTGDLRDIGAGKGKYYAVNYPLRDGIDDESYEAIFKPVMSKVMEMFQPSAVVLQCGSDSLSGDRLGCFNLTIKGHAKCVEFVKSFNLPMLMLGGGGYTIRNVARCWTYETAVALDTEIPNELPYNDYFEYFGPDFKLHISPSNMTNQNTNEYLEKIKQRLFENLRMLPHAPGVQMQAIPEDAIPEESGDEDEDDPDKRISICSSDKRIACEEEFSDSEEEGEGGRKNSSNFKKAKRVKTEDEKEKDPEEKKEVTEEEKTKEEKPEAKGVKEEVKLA
Assay: Inhibition of human HDAC1 expressed in 293T cells using Ac-KGLGK(Ac)-MCA as substrate incubated for 30 mins in presence of 0.1 mM DTT by fluorescence plate reader assay
Parameters: species or system HEK293T

IC50 | SMILES
0.96 nM | CC(C)C[C@H]1NC(=O)[C@H]2CSSCC/C=C/[C@H](CC(=O)N[C@H](C(C)C)C(=O)N2)OC(=O)CNC1=O

Tested on: not listed separately
Assay: Growth inhibition of human HBC4 cells measured after 48 hrs by sulforhodamine B assay
Assay type: functional
How it was run: as §1

SMILES | GI50
CC(C)C[C@H]1NC(=O)[C@H]2CSSCC/C=C/[C@H](CC(=O)N[C@H](C(C)C)C(=O)N2)OC(=O)CNC1=O | 70 nM

Tested on: HCT-116
Assay: Growth inhibition of human HCT-116 cells measured after 48 hrs by sulforhodamine B assay
Assay type: functional
How it was run: as §1

GI50 | SMILES
22 nM | CC(C)C[C@H]1NC(=O)[C@H]2CSSCC/C=C/[C@H](CC(=O)N[C@H](C(C)C)C(=O)N2)OC(=O)CNC1=O

Tested on: DMS-114
Assay: Growth inhibition of human DMS-114 cells measured after 48 hrs by sulforhodamine B assay
Assay type: functional
How it was run: as §1

SMILES | GI50
CC(C)C[C@H]1NC(=O)[C@H]2CSSCC/C=C/[C@H](CC(=O)N[C@H](C(C)C)C(=O)N2)OC(=O)CNC1=O | 36 nM

Tested on: SF-268
Assay: Growth inhibition of human SF-268 cells measured after 48 hrs by sulforhodamine B assay
Assay type: functional
How it was run: as §1

SMILES | GI50
CC(C)C[C@H]1NC(=O)[C@H]2CSSCC/C=C/[C@H](CC(=O)N[C@H](C(C)C)C(=O)N2)OC(=O)CNC1=O | 11 nM

Tested on: RXF 631
Assay: Growth inhibition of human RXF 631 cells measured after 48 hrs by sulforhodamine B assay
Assay type: functional
How it was run: as §1

SMILES | GI50
CC(C)C[C@H]1NC(=O)[C@H]2CSSCC/C=C/[C@H](CC(=O)N[C@H](C(C)C)C(=O)N2)OC(=O)CNC1=O | 68 nM

Tested on: MKN-1
Assay: Growth inhibition of human MKN-1 cells measured after 48 hrs by sulforhodamine B assay
Assay type: functional
How it was run: as §1

GI50 | SMILES
21 nM | CC(C)C[C@H]1NC(=O)[C@H]2CSSCC/C=C/[C@H](CC(=O)N[C@H](C(C)C)C(=O)N2)OC(=O)CNC1=O

Tested on: DU-145
Assay: Growth inhibition of human DU-145 cells measured after 48 hrs by sulforhodamine B assay
Assay type: functional
How it was run: as §1

GI50 | SMILES
37 nM | CC(C)C[C@H]1NC(=O)[C@H]2CSSCC/C=C/[C@H](CC(=O)N[C@H](C(C)C)C(=O)N2)OC(=O)CNC1=O

Tested on: HCC 2998
Assay: Growth inhibition of human HCC 2998 cells measured after 48 hrs by sulforhodamine B assay
Assay type: functional
How it was run: as §1

GI50 | SMILES
27 nM | CC(C)C[C@H]1NC(=O)[C@H]2CSSCC/C=C/[C@H](CC(=O)N[C@H](C(C)C)C(=O)N2)OC(=O)CNC1=O

Tested on: PC-3
Assay: Growth inhibition of human PC-3 cells measured after 48 hrs by sulforhodamine B assay
Assay type: functional
How it was run: as §1

GI50 | SMILES
69 nM | CC(C)C[C@H]1NC(=O)[C@H]2CSSCC/C=C/[C@H](CC(=O)N[C@H](C(C)C)C(=O)N2)OC(=O)CNC1=O

Tested on: U-251
Assay: Growth inhibition of human U-251 cells measured after 48 hrs by sulforhodamine B assay
Assay type: functional
How it was run: as §1

GI50 | SMILES
10 nM | CC(C)C[C@H]1NC(=O)[C@H]2CSSCC/C=C/[C@H](CC(=O)N[C@H](C(C)C)C(=O)N2)OC(=O)CNC1=O
